Measurements taken from ChEMBL document CHEMBL1126916, “Cyclic GMP phosphodiesterase inhibitors. 1. The discovery of a novel potent inhibitor, 4-((3,4-(methylenedioxy)benzyl)amino)-6,7,8-trimethoxyquinazoline” (J Med Chem, 1993).
pEC50, pIC50: −log10 of the molar value.

Legend:
Sus scrofa = organism: Sus scrofa; experiment: Relaxant effect on PGF2-alpha precontracted pig coronary arteries; format: functional
Outline: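 Porcine coronary arterial strips were equilibrated at 1 g resting tension. Intact endothelium was confirmed by 7 × 10^-9 M bradykinin relaxing strips precontracted with 50 mM KCl (final concentrations). Strips were then contracted with PGF2α, final 10^-6 M, and cumulative concentration–relaxation curves were built after a plateau. Relaxation was expressed as % of the PGF2α contraction. EC50 came from the log curve, mean ± SEM, n experiments.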

Phosphodiesterase 4A [1] = molecular target: T1, Phosphodiesterase 4A (Sus scrofa, UniProt O77823); experiment: Inhibition of cAMP specific phosphodiesterase from porcine coronary arteries; settings: in the assay text read “porcine aorta” for “porcine coronary arteries”
T1 sequence (O77823 whole entry): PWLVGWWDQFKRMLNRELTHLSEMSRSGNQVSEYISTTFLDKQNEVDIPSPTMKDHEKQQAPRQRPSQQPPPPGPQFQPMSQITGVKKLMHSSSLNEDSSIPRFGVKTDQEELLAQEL
Outline: (§1)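 Isozymes were separated from porcine aorta: type II (cGMP-stimulated), type III, and type IV (cAMP-specific). Each used [3H]cAMP at 1 μM as substrate. Compounds were tested in DMSO diluted in assay buffer over 10^-8 to 10^-4 M, with final DMSO below 0.4% (v/v). IC50 came from log concentration–inhibition curves (at least three points), as means ± SEM from at least three experiments.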

Phosphodiesterase 4A [2] = molecular target: T1, Phosphodiesterase 4A; experiment: Inhibition of cAMP specific phosphodiesterase from porcine aorta
Phosphodiesterase 3A = molecular target: T2, Phosphodiesterase 3A (Sus scrofa, UniProt Q9XSW7); experiment: Inhibition of cGMP-inhibited phosphodiesterase from porcine coronary arteries; outline: as §1
T2 sequence (Q9XSW7 whole entry): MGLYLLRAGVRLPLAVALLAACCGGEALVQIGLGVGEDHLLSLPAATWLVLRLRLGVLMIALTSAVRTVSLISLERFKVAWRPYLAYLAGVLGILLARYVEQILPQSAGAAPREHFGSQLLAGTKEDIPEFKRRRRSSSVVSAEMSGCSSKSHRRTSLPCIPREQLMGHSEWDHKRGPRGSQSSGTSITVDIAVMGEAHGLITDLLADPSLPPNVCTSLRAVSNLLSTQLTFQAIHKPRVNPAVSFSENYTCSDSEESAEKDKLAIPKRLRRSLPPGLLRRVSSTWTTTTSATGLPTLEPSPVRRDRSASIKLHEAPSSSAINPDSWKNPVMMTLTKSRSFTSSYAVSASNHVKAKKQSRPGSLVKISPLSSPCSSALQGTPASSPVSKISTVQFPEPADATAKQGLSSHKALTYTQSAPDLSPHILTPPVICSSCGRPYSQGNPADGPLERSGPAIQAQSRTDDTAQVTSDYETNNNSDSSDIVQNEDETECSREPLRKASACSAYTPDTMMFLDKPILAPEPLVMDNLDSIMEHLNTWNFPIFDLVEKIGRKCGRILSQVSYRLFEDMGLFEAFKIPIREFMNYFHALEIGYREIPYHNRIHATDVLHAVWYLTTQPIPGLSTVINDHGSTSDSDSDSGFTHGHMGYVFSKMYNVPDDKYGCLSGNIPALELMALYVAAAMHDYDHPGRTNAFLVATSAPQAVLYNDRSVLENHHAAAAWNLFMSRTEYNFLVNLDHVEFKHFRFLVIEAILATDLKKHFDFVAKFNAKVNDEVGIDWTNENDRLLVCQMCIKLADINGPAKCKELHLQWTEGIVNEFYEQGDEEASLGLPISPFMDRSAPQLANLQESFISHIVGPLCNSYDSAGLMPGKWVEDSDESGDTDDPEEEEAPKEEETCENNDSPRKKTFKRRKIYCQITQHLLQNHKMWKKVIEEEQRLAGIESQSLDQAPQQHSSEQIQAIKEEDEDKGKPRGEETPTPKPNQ

Phosphodiesterase 4A [3] = molecular target: T1, Phosphodiesterase 4A; experiment: Inhibition of cAMP specific phosphodiesterase from porcine aorta
Outline: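 PDE isozymes (types I–V) separated from porcine aorta. Substrate was [3H]cGMP for types I and V and [3H]cAMP for types II, III and IV, each at 1 μM. Test agents were dissolved in DMSO and diluted in assay buffer over 10^-8 to 10^-4 M, with final DMSO below 0.4% (v/v). IC50 was taken from the log concentration–inhibition curve (at least three points), mean ± SEM of at least three experiments.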

[4] = in the assay text read “porcine aorta” for “porcine coronary arteries”

SMILES | pEC50 (Sus scrofa) | pIC50 (Phosphodiesterase 4A [1]) | pIC50 (Phosphodiesterase 3A; [4]) | pIC50 (Phosphodiesterase 4A [2]) | further results
COc1cc2c(NCc3ccc4c(c3)OCO4)ncnc2c(OC)c1OC | 5.71 | < 4.00 |  |  | 
Clc1cccc(Nc2nnc(-c3ccccc3)c3ccccc23)c1 |  |  |  | 4.43 | 
COc1ccc(Cc2nccc3cc(OC)c(OC)cc23)cc1OC [PAPAVERINE] |  |  |  | 5.77 | pIC50 (Phosphodiesterase 3A): 6.21

More lines, main results first:

pEC50 (Sus scrofa) | pIC50 (Phosphodiesterase 4A [1]) | pIC50 (Phosphodiesterase 3A; [4]) | SMILES | pIC50 (Phosphodiesterase 4A [2]) | further results
 | 5.19 | < 4.00 | OCCN(CCO)c1nc(N2CCCCC2)c2nc(N(CCO)CCO)nc(N3CCCCC3)c2n1 [DIPYRIDAMOLE] |  | 
5.32 |  | < 4.00 | CCCOc1ccccc1-c1nc2nn[nH]c2c(=O)[nH]1 [ZAPRINAST] |  | pIC50 (Phosphodiesterase 4A [3]): 4.10
